Screening data: PubChem BioAssay, Johns Hopkins Ion Channel Center
hERG rescue: compounds protecting human hERG from proarrhythmic drug block; 310,000 compounds, 0.51% hits; AID 1511; activation (rescue from dofetilide block), less the hit threshold, % at 10 µM; CHO-hERG, FluxOR thallium flux, dofetilide IC70 present;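 active = activation above the mean of controls blocked by dofetilide plus 5 SD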;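 also: thallium influx through hERG after potassium depolarization seen as dye fluorescence rise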
Target sequence (Q12809 whole entry, looked up): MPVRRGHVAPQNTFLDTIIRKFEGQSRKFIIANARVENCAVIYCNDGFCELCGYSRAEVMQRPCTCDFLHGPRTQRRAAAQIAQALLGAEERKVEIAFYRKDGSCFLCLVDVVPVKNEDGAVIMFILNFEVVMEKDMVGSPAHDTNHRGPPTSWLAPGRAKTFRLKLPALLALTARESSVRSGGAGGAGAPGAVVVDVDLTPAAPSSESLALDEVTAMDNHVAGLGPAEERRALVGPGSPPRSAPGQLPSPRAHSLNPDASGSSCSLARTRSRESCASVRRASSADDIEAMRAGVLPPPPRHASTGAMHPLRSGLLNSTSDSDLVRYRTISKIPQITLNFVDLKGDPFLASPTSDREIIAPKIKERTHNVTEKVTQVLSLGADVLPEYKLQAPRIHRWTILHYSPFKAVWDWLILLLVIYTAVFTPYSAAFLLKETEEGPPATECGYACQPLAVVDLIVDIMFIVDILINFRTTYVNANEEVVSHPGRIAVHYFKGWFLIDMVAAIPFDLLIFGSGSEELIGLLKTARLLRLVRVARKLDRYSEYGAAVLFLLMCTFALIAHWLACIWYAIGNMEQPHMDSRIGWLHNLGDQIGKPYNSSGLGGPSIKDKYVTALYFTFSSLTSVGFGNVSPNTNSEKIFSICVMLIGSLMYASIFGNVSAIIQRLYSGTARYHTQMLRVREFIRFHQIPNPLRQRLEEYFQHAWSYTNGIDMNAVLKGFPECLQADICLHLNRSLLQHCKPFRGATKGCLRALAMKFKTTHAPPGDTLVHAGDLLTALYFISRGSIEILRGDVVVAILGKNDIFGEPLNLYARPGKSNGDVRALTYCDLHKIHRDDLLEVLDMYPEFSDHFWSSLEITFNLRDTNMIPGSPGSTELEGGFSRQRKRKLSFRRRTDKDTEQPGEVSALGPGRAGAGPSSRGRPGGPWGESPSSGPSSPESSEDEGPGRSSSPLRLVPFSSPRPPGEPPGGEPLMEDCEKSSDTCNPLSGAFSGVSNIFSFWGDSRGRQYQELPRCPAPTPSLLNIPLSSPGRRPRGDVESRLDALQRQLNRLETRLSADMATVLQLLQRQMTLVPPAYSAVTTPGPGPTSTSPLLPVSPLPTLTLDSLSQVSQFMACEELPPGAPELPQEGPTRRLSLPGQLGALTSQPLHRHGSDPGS
KCNQ1 pot: human KCNQ1 channel potentiation or activation | 310,000 compounds, 0.35% hits | AID 2648 | B-score at 10 µM | CHO-K1 KCNQ1, thallium flux FluxOR fluorescence; stronger effect = higher value;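 active = fluorescence ratio B-score, a plate-corrected score, at least three library SD, with initial intensity B-score within 5 SD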
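assay system = CHO-K1 cells stably expressing KCNQ1 | medium = assay buffer, equal DMSO in all wells | timing = 37 °C overnight plating, 90-min dark dye load, 20-min compound pretreatment | measured by = kinetic FluxOR thallium fluorescence, 10-s 1-Hz baseline, 110-s post-stimulus read | measure = fluorescence change relative to baseline, converted to B score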
KCNK9 block: blocks the human KCNK9 two-pore domain potassium channel; HEK293 KCNK9, FluxOR thallium flux fluorescence; stronger effect = lower value; B-score at 10 µM; 310,000 compounds, 1.2% hits;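 active = ratio B-score over 3 SD below the library mean, with starting fluorescence within 5 SD of its mean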;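 also: negative B-score means less thallium flux so channel inhibition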
KCNQ1 block: inhibitors of human KCNQ1 potassium channel; P51787; CHO-K1 KCNQ1, FluxOR thallium flux fluorescence; stronger effect = higher value; B-score at 10 µM; 310,000 compounds, 1.3% hits;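 active = compounds whose thallium flux B-score, printed positive for inhibition, exceeds three library SD while starting fluorescence stays within three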;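 also: channel opened by potassium depolarization with thallium stimulus after 20 min compound exposure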
KCNK3 block: human KCNK3 channel inhibition, primary screen; 340,000 compounds, 0.84% hits; B-score at 10 µM; CHO-KCNK3 thallium flux, FluxOR fluorescence; stronger effect = lower value;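 active = B-score under library mean minus 4 SD, starting fluorescence ratio at most library mean plus 5 SD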;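 also: more negative B-score means stronger inhibition of thallium flux through KCNK3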
Numbers stand for hits; i = inactive; nt = no result given; ! = not confirmed by another sample. Rows were chosen to be rich in hits. Some 3.1% of all compounds tested hit in one or more screens of this group.

SMILES	hERG rescue	KCNQ1 pot	KCNK9 block	KCNQ1 block	KCNK3 block
Cc1cc(Cl)c(S(=O)(=O)N2CCN(c3ccc(F)cc3)CC2)cc1OCC(N)=O	6.0	i	i	i	i
CCCSc1nc(N)cc(=O)[nH]1	4.7	i	i	i	i
CN(CC(=O)Nc1cccc(F)c1)CC(=O)Nc1cccc2ccccc12	nt	nt	nt	nt	-10.9
CCCCNC(=O)COC(=O)c1cc(C)oc1C	i	i	i	i	i
Oc1ccccc1CNc1cccc2cccnc12	i	i	-7.3	i	i
CCCCCC(=O)Nc1cccc(-c2nc3ncccc3o2)c1	i	i	-7.4	i	i
N#Cc1c2c(c(NCCN3CCOCC3)n3c1nc1ccccc13)CCCC2	i	i	i	i	-8.9
Cc1ccc(C(=O)Nc2cccc(-c3cn4ccccc4n3)c2)cc1	i	i	i	i	i
CCOc1ccc(S(=O)(=O)N2CCCC(C(=O)NCCN3CCOCC3)C2)cc1Cl (stereo unspecified)	i	9	i	i	i
CCOc1ccc(Cc2c(Cl)nc(SC)nc2N(C)C)cc1	i	i	-7.6	i	i
Cc1ccc(S(=O)(=O)c2nc(S(=O)(=O)c3ccc(C)cc3)c(N3CCN(CCO)CC3)s2)cc1	i	i	i	i	i
CCOC(=O)C1=C(CSc2nc3c(cc2C#N)CCC3)OC(N)=C(C#N)C1c1ccccc1 (stereo unspecified)	i	i	-6.7	i	i
CC(=O)c1ccc(N=C2C(=O)Nc3ccccc32)cc1	i	i	i	i	i
Cc1ccc(O)c(NC(=O)c2cccc(NC(=O)c3ccco3)c2)c1	i	i	-6.9	i	-9.4
CCN(c1ccc(C(=O)CN2C(=O)NC3(CCOc4ccccc43)C2=O)cc1)S(C)(=O)=O (stereo unspecified)	nt	nt	nt	nt	i
O=C1OCCN1N1CCOC1=O	nt	nt	nt	nt	i
CCc1ccccc1NC(=O)CN(C)C(=O)COC(=O)c1ccco1	nt	nt	nt	nt	i
Cc1ccc(S(=O)(=O)N[C@H](C(=O)Oc2ccc3c(C(F)(F)F)cc(=O)oc3c2)c2ccccc2)cc1	i	i	i	9	i
CCCCNc1c(-c2ccc(SC(C)CC)cc2)nc2ccccn12 (stereo unspecified)	i	i	-7.8	8	i
O=C(Nc1nc(-c2ccccc2)cs1)C1COc2ccccc2O1 (stereo unspecified)	i	i	i	i	i
COc1ccccc1C(=O)NC(CCSC)C(=O)NNC(=O)c1ccncc1 (stereo unspecified)	i	i	i	i	i
Cc1ccccc1OCCNc1cc(N2CCCCC2)ccc1[N+](=O)[O-]	i	i	-7	i	i
CN(C)c1ccc(/C=C/c2ccc3c4ccccc4ccc3[n+]2-c2ccccc2)cc1	nt	nt	nt	nt	-16
Cc1nc(NC(=O)c2ccccc2)sc1C1(C)CC(c2ccccc2F)=NO1 (stereo unspecified)	i	i	i	i	i
O=c1c2ccccc2c(C=NCc2ccccn2)c(O)n1-c1ccccc1Cl	8.0	i	i	i	i
SMILES	hERG rescue	KCNQ1 pot	KCNK9 block	KCNQ1 block	KCNK3 block
COc1ccc(NC(=O)CON=CC(=O)Nc2ccc(C)cc2)c(OC)c1	nt	nt	nt	nt	i
C=CC[n+]1c(/C=C/c2ccc(OC(C)=O)c(OC)c2)ccc2ccccc21	i	12	i	i	i
Cc1cccc(N2C(=O)CC(Sc3nc(C)c4c(n3)CCCC4)C2=O)c1 (stereo unspecified)	i	i	i	i	i
CC(CC1C(C#N)=C(N)SC(N)=C1C#N)c1ccccc1 (stereo unspecified)	i	i	i	7	i
COc1cc(OC)cc(C(=O)NC(=S)N(Cc2ccccc2)C(C)C)c1	17	27	i	i	i
CCS(=O)(=O)Nc1cccc(-c2cn3c(n2)SCC3)c1	i	i	i	i	i
CCOC(=O)c1c(NC(=O)c2ccc(C)cc2)sc2c1CC(C)(C)OC2	i	i	i	8	i
Cc1ccc(C(=O)NCCNC(=O)c2ccco2)cn1	i	i	i	i	i
Cc1ccc(C(=O)CC(=O)COc2ccc(Cl)cc2C)cc1	i	7	i	i	i
CCCc1cc(=O)[nH]c(SCCc2ccccc2)n1	i	i	i	i	i
Cn1cc(C(=O)NS(=O)(=O)Nc2ccc(Br)cc2)c2ccccc21	i	i	i	i	i
CCc1cc2c(=O)n(Cc3ccco3)c(SCC(=O)NC3CCS(=O)(=O)C3)nc2s1 (stereo unspecified)	i	i	i	i	i
COc1cc(C2C(C#N)=C(N)N(Nc3ccccc3)C3=C2C(=O)CC(C)(C)C3)ccc1OCc1ccccc1 (stereo unspecified)	i	i	-7.3	i	i
COc1ccccc1C(=O)NNC(=O)C(=O)NC(C)(C)C	7.4	9	i	i	i
CCCCNc1c(-c2ccc(SC(C)CC)c(OC)c2)nc2ccc(Cl)cn12 (stereo unspecified)	nt	nt	nt	nt	i
Cc1ccc(NC(=S)N(Cc2ccccc2)C(C)C)cc1	i	i	i	i	i
O=C(c1cc(-c2ccccc2)nn1-c1ccccc1)N1CCN(S(=O)(=O)c2cccc(F)c2)CC1	i	i	i	i	i
N#C/C(=C\c1ccncc1)C(=O)Nc1ccc(C(=O)O)cc1	i	i	i	i	i
CCOC(=O)COn1c(-c2cccc(Cl)c2)nc2ccc([N+](=O)[O-])cc21	i	i	i	6	i
O=C(Nc1ccccc1)OCCCCCOC(=O)Nc1ccccc1	7.7	i	i	i	i
CCOC(=O)CSc1ccc(S(=O)(=O)N(CC)CC)cc1[N+](=O)[O-]	i	i	-6.8	i	i
COc1ccc(C(=O)CCS(=O)(=O)c2ccc(F)cc2)cc1OC	i	24	i	i	i
C=CCn1c(SCc2csc(-c3ccc(C)cc3)n2)nnc1-c1ccccc1OC	i	i	i	6	i
C=CCn1c(COc2ccc(Cl)cc2)nnc1SCc1ccc(C#N)cc1	4.8	i	i	i	i
COc1ccc(C(=O)/C(=C\N(C)C)n2nc(C)cc2C)cc1	i	i	i	i	i
CCOC(=O)C1=C(Nc2ccccc2)CC(C)(O)C(C(=O)OCC)C1c1ccc(Cl)cc1 (stereo unspecified)	nt	nt	nt	nt	-9.9!
COc1ccc(C(=O)COc2ccccc2C(N)=O)cc1	i	i	i	i	i
O=C(COC(=O)c1cccnc1Cl)Nc1ccc2c(c1)OCCO2	37	i	i	i	i
CNc1ccccc1C(C)(C)c1cc(-c2cccc([N+](=O)[O-])c2)no1	i	i	i	i	i
